From ChEMBL document CHEMBL4371014, “Novel Allosteric Ligands of γ-Aminobutyric Acid Transporter 1 (GAT1) by MS Based Screening of Pseudostatic Hydrazone Libraries” (J Med Chem, 2018)

molecular target: Sodium- and chloride-dependent GABA transporter 1 (Mus musculus) (UniProt P31648); assay: Inhibition of NO711 binding to mouse GAT1 expressed in HEK293 cell membranes assessed as residual binding at 1 uM preincubated for 4 hrs followed by NO711 addition and measured after 40 mins by LC-ESI-MS/MS analysis relative to control
Procedure, shortened: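 Single hydrazones formed in situ in the presence of mouse GAT1 from one aldehyde (1.0 µM) and hydrazine (200 µM). Formation ran 4 h, then NO711 MS marker was added for 40 min. Specifically bound NO711 was freed from the target and quantified by LC-ESI-MS/MS. Results are % remaining specific binding, means±SD of four replicates.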

| SMILES | Activity |
| --- | --- |
| COc1cc(/C=N/NCC[C@@H]2CNC[C@H](C(=O)O)C2)cc(OC)c1O (racemic) | 62% |
| Cc1ccc(-c2cccc(/C=N/NC[C@@H]3CNC[C@H](C(=O)O)C3)c2)cc1 (racemic) | 61% |
| Cc1ccc(-c2ccsc2/C=N/NCC[C@@H]2CNC[C@H](C(=O)O)C2)cc1 (racemic) | 83% |
| Cc1cccc2cc(/C=N/NCC[C@@H]3CNC[C@H](C(=O)O)C3)c(Cl)nc12 (racemic) | 62% |
| Cc1ccccc1-c1ccsc1/C=N/NCC[C@@H]1CNC[C@H](C(=O)O)C1 (racemic) | 64% |
| Cc1ccsc1-c1ccccc1/C=N/NCC[C@@H]1CNC[C@H](C(=O)O)C1 (racemic) | 61% |
| Cc1ccsc1-c1sc(/C=N/NCC[C@@H]2CNC[C@H](C(=O)O)C2)cc1C (racemic) | 79% |
| Cc1ccsc1-c1sc(/C=N/NC[C@H]2CNC[C@H](C(=O)O)C2)cc1C (racemic) | > 50% |
| Cn1c(/C=N/NC[C@@H]2CNC[C@H](C(=O)O)C2)ccc1-c1ccc(Cl)cc1 (racemic) | 87% |
| Cn1cnnc1Sc1ccc(/C=N/NCC[C@@H]2CNC[C@H](C(=O)O)C2)o1 (racemic) | 73% |
| Cn1cnnc1Sc1ccc(/C=N/NC[C@@H]2CNC[C@H](C(=O)O)C2)o1 (racemic) | 84% |
| Nc1ncc(-c2ccccc2/C=N/NC[C@@H]2CNC[C@H](C(=O)O)C2)cn1 (racemic) | 93% |
| O=C(O)[C@H]1CNC[C@@H](CCN/N=C/c2ccc(-c3cc(C(F)(F)F)cc(C(F)(F)F)c3)o2)C1 (racemic) | 76% |
| O=C(O)[C@H]1CNC[C@@H](CCN/N=C/c2ccc(-c3cc(C(F)(F)F)ccc3Cl)o2)C1 (racemic) | 54% |
| O=C(O)[C@H]1CNC[C@@H](CCN/N=C/c2ccc(-c3ccc(Br)cc3)o2)C1 (racemic) | 65% |
| O=C(O)[C@H]1CNC[C@@H](CCN/N=C/c2ccc(-c3ccc(Cl)cc3)o2)C1 (racemic) | 62% |
| O=C(O)[C@H]1CNC[C@@H](CCN/N=C/c2ccc(-c3ccc(Cl)cc3F)o2)C1 (racemic) | 64% |
| O=C(O)[C@H]1CNC[C@@H](CCN/N=C/c2ccc(-c3ccc(Cl)cc3[N+](=O)[O-])o2)C1 (racemic) | 60% |
| O=C(O)[C@H]1CNC[C@@H](CCN/N=C/c2ccc(-c3ccc(F)c(C(F)(F)F)c3)o2)C1 (racemic) | 72% |
| O=C(O)[C@H]1CNC[C@@H](CCN/N=C/c2ccc(-c3cccc(C(F)(F)F)c3)o2)C1 (racemic) | 70% |
| O=C(O)[C@H]1CNC[C@@H](CCN/N=C/c2ccc(-c3cccc(Cl)c3)o2)C1 (racemic) | 69% |

| SMILES | Activity |
| --- | --- |
| O=C(O)[C@H]1CNC[C@@H](CCN/N=C/c2ccc(-c3cccc4ccccc34)o2)C1 (racemic) | 58% |
| O=C(O)[C@H]1CNC[C@@H](CCN/N=C/c2ccc(-c3ccccc3)o2)C1 (racemic) | 61% |
| O=C(O)[C@H]1CNC[C@@H](CCN/N=C/c2ccc(-c3ccccc3C(F)(F)F)o2)C1 (racemic) | 60% |
| O=C(O)[C@H]1CNC[C@@H](CCN/N=C/c2ccc(-c3ccccc3Cl)o2)C1 (racemic) | 52% |
| O=C(O)[C@H]1CNC[C@@H](CCN/N=C/c2ccc(-c3ccccc3OC(F)(F)F)o2)C1 (racemic) | 59% |
| O=C(O)[C@H]1CNC[C@@H](CCN/N=C/c2ccc(-c3ccn[nH]3)o2)C1 (racemic) | 72% |
| O=C(O)[C@H]1CNC[C@@H](CCN/N=C/c2ccc(C#Cc3ccccc3)s2)C1 (racemic) | 71% |
| O=C(O)[C@H]1CNC[C@@H](CCN/N=C/c2ccccc2-c2ccsc2)C1 (racemic) | 80% |
| O=C(O)[C@H]1CNC[C@@H](CCN/N=C/c2ccccc2-n2cccc2)C1 (racemic) | 82% |
| O=C(O)[C@H]1CNC[C@@H](CCN/N=C/c2cccn2-c2ccc(C(F)(F)F)cc2)C1 (racemic) | 74% |
| O=C(O)[C@H]1CNC[C@@H](CCN/N=C/c2ccco2)C1 (racemic) | 60% |
| O=C(O)[C@H]1CNC[C@@H](CCN/N=C/c2cnc(-c3ccccn3)nc2)C1 (racemic) | 83% |
| O=C(O)[C@H]1CNC[C@@H](CCN/N=C/c2csc3ccccc23)C1 (racemic) | 75% |
| O=C(O)[C@H]1CNC[C@@H](CCN/N=C/c2sccc2-n2cccc2)C1 (racemic) | 72% |
| O=C(O)[C@H]1CNC[C@@H](CN/N=C/c2cc(Br)co2)C1 (racemic) | 53% |
| O=C(O)[C@H]1CNC[C@@H](CN/N=C/c2ccc(-c3ccc(Br)cc3)o2)C1 (racemic) | 59% |
| O=C(O)[C@H]1CNC[C@@H](CN/N=C/c2ccc(-c3ccc(Cl)cc3)s2)C1 (racemic) | 75% |
| O=C(O)[C@H]1CNC[C@@H](CN/N=C/c2ccc(-c3ccccc3)[nH]2)C1 (racemic) | 85% |
| O=C(O)[C@H]1CNC[C@@H](CN/N=C/c2ccc(-c3ccccc3)s2)C1 (racemic) | 55% |
| O=C(O)[C@H]1CNC[C@@H](CN/N=C/c2ccc(-c3ccccc3Br)o2)C1 (racemic) | 36% |
| O=C(O)[C@H]1CNC[C@@H](CN/N=C/c2ccc(Br)o2)C1 (racemic) | 55% |

| SMILES | Activity |
| --- | --- |
| O=C(O)[C@H]1CNC[C@@H](CN/N=C/c2ccc(I)o2)C1 (racemic) | 69% |
| O=C(O)[C@H]1CNC[C@@H](CN/N=C/c2ccc[nH]2)C1 (racemic) | 89% |
| O=C(O)[C@H]1CNC[C@@H](CN/N=C/c2cccc(-c3ccc(Cl)cc3)c2)C1 (racemic) | 52% |
| O=C(O)[C@H]1CNC[C@@H](CN/N=C/c2cccc(-c3ccc(F)cc3)c2)C1 (racemic) | 50% |
| O=C(O)[C@H]1CNC[C@@H](CN/N=C/c2cccs2)C1 (racemic) | 67% |
| O=C(O)[C@H]1CNC[C@@H](CN/N=C/c2cnc(-c3ccc4ccccc4c3)nc2)C1 (racemic) | 27% |
| O=C(O)[C@H]1CNC[C@@H](CN/N=C/c2cnc(-c3cccc4ccccc34)nc2)C1 (racemic) | 61% |
| O=C(O)[C@H]1CNC[C@@H](CN/N=C/c2cnc(-c3ccccc3)nc2)C1 (racemic) | 55% |
| O=C(O)[C@H]1CNC[C@@H](CN/N=C/c2cnc(-c3ccccc3F)nc2)C1 (racemic) | 68% |
| O=C(O)[C@H]1CNC[C@@H](CN/N=C/c2cnc(-c3ccco3)nc2)C1 (racemic) | 73% |
| O=C(O)[C@H]1CNC[C@@H](CN/N=C/c2cnc(-c3cccs3)nc2)C1 (racemic) | 60% |
| O=C(O)[C@H]1CNC[C@@H](CN/N=C/c2cnc(N3CCCCC3)nc2)C1 (racemic) | 69% |
| O=C(O)[C@H]1CNC[C@@H](CN/N=C/c2cnc(NCc3ccccc3)nc2)C1 (racemic) | 60% |
| O=C(O)[C@H]1CNC[C@@H](CN/N=C/c2cnc(SCc3ccccc3)nc2)C1 (racemic) | 53% |
| O=C(O)[C@H]1CNC[C@@H](CN/N=C/c2cncnc2)C1 (racemic) | 64% |
| O=C(O)[C@H]1CNC[C@H](CN/N=C/c2ccc(-c3ccc(C(F)(F)F)cc3Cl)o2)C1 (racemic) | > 50% |
| O=C(O)[C@H]1CNC[C@H](CN/N=C/c2ccccc2-n2cccc2)C1 (racemic) | > 50% |
| O=C(O)[C@H]1CNC[C@H](CN/N=C/c2csc3ccccc23)C1 (racemic) | > 50% |
| O=C(O)[C@H]1CNC[C@H](CN/N=C/c2sccc2-n2cccc2)C1 (racemic) | > 50% |
